From ChEMBL document CHEMBL1165941, “Design and synthesis of 2,4-disubstituted polyhydroquinolines as prospective antihyperglycemic and lipid modulating agents” (Bioorg Med Chem, 2010)
Activity calls are given as the source filed them. No cut-off for these calls is given here.

Key:
Rattus norvegicus [1] = test: Antidyslipidemic activity in Charles Foster rat assessed as reduction of Triton WR-1339-induced increase of blood total cholesterol level at 100 mg/kg, po after 18 hrs; type: functional; set-up: scale not given: the % may be the effect or the level left
Method in brief: (§1)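 Hyperlipidemia induced by Triton WR-1339, 400 mg/kg ip, in adult male Charles Foster rats (200–225 g), five per group. Compounds were macerated in 0.2% w/v gum acacia, suspended in water and given 100 mg/kg po together with triton. Plasma was obtained by centrifugation at 2500g, 4 °C, 10 min and diluted 1:3 in saline. TC, PL and TG were measured by enzymatic methods.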

Rattus norvegicus [2] = test: Antidyslipidemic activity in Charles Foster rat assessed as reduction of Triton WR-1339-induced increase of blood phospholipid level at 100 mg/kg, po after 18 hrs; type: functional; set-up: scale not given: the % may be the effect or the level left; method in brief: as §1
Rattus norvegicus [3] = test: Antidyslipidemic activity in Charles Foster rat assessed as reduction of Triton WR-1339-induced increase of blood triglyceride level at 100 mg/kg, po after 18 hrs; type: functional; set-up: scale not given: the % may be the effect or the level left; method in brief: as §1
[4] = molecular target: T1, Tyrosine-protein phosphatase non-receptor type 1 (Homo sapiens) (UniProt P18031); test: Inhibition of PTP1B assessed as p-nitrophenolate ion production at 100 uM pretreated for 10 mins measured after 30 mins
T1 sequence (whole entry): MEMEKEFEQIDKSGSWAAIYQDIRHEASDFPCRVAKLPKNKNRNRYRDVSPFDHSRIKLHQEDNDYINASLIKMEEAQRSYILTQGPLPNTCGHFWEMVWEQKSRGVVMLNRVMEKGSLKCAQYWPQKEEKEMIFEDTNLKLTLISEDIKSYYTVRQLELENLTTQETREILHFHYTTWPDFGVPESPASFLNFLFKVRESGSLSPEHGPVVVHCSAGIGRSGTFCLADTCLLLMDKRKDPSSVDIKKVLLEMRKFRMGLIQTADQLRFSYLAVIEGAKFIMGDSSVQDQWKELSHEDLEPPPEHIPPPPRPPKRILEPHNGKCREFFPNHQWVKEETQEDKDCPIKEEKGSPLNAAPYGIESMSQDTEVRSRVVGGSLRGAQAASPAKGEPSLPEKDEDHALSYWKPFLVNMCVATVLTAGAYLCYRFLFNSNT
Method in brief: (§2)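 PTP1B was preincubated 10 min with compound, with and without 0.01% Triton X-100. Substrate was 10 mM pNPP in 50 mM HEPES pH 7.0 with 1 mM DTT and 2 mM EDTA. After 30 min at 37 °C the reaction was stopped with 0.1 N NaOH and A410 was read. Product was calculated with ε 1.78×10⁴ M⁻¹cm⁻¹. Sodium orthovanadate served as standard. IC50 came from dose–response curves.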

[5] = molecular target: Dipeptidyl peptidase 4 (Homo sapiens) (UniProt P27487); test: Inhibition of DPP4 at 100 uM after 15 mins by spectrofluorimeter
Sequence of Dipeptidyl peptidase 4 (Homo sapiens) (P27487 whole entry, looked up): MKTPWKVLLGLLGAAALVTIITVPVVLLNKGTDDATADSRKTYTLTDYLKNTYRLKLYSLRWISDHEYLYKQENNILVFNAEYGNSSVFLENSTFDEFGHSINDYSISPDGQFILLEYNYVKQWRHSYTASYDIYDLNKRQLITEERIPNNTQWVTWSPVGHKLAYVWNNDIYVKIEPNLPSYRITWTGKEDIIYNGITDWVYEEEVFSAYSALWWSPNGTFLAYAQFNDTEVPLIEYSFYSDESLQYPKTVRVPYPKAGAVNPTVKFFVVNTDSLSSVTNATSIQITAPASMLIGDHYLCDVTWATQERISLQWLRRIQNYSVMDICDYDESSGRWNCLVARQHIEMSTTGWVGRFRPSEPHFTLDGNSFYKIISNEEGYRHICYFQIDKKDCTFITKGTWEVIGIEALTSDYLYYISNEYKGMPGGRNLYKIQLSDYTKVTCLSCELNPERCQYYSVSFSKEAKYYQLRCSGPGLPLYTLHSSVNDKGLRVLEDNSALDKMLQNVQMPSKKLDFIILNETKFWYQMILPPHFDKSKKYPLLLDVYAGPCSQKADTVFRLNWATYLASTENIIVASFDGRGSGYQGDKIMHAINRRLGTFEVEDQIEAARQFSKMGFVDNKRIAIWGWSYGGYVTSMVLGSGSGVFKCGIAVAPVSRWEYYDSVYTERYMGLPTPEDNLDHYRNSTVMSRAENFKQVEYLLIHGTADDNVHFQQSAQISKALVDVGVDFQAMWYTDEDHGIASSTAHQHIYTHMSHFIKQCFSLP
Method in brief: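 DPP-IV activity was measured at 37 °C as Gly-Pro-AMC (30 µM) cleavage in Tris–HCl pH 7.4 with test compound. Fluorescence was read at excitation 355 nm and emission 460 nm. The initial rate was taken over the first 15 min.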

[6] = Inhibition of alpha-glucosidase at 100 uM after 3 mins
Method in brief: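 α-Glucosidase (0.1 mg/mL, purified) was assayed in 67 mM sodium phosphate pH 6.8 with 1.0 mg/mL glutathione. The reaction was started with 3.0 mg/mL pNPG and followed at 405 nm every 30 s for 3 min.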

[7] = Inhibition of glycogen phosphorylase assessed as […] phosphate release at 100 uM after 30 mins
Method in brief: (§3)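 Glycogen phosphorylase was incubated with glycogen, glucose-1-phosphate, NaF and 5′-AMP for 30 min at 37 °C. The reaction was stopped with 10% TCA and 0.1 M sodium acetate. Samples were held overnight at 4 °C, then released Pi was measured.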

[8] = molecular target: T2, Glucose-6-phosphatase catalytic subunit 1 (Homo sapiens) (UniProt P35575); test: Inhibition of glucose-6-phosphatase assessed as inositol phosphate release at 100 uM after 30 mins; conditions: in the assay text read “inorganic phosphate” for “inositol phosphate”
T2 sequence (whole entry): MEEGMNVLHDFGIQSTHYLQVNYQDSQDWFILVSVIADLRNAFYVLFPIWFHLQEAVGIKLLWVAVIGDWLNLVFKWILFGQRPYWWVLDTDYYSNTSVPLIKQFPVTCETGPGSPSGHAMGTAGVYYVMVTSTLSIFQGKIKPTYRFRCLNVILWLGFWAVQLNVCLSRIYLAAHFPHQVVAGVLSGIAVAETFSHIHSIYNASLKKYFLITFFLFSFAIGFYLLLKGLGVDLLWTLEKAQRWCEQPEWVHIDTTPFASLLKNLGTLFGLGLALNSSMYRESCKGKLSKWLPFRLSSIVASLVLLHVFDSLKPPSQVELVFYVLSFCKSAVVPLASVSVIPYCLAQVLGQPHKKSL
Method in brief: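 Glucose-6-phosphatase was assayed in 0.3 M citrate pH 6.0 with 28 mM EDTA, 14 mM NaF, 200 mM glucose-6-phosphate and enzyme protein. After 30 min at 37 °C the reaction was stopped with 10% TCA. Activity was expressed as µmol Pi released per min per mg protein.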

Rattus norvegicus [9] = test: Antihyperglycemic activity in Sprague-Dawley albino rat streptozotocin-induced beta-cell damaged diabetic model assessed as decrease of blood glucose level at 100 mg/kg, po administered 30 mins before glucose challenge measured after 24 hrs by glucometer; type: functional; set-up: scale not given: the % may be the effect or the level left
Method in brief: (§4)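 Rats were made diabetic with streptozotocin 60 mg/kg ip in 100 mM citrate pH 4.5 after an overnight fast. Animals with glucose 144–270 mg/dl at 48 h were used, 5–6 per group. Compounds were given 100 mg/kg orally in 1.0% gum acacia. Sucrose 2.5 g/kg followed 30 min later. Glucose was read by glucostrips up to 300 min and at 24 h. Non-responders were excluded. Percent activity came from AUC versus control.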

Rattus norvegicus [10] = test: Antihyperglycemic activity in Sprague-Dawley albino rat streptozotocin-induced beta-cell damaged diabetic model assessed as decrease of blood glucose level at 100 mg/kg, po administered 30 mins before glucose challenge measured after 5 hrs by glucometer; type: functional; set-up: scale not given: the % may be the effect or the level left; method in brief: as §4
Rattus norvegicus [11] = test: Antihyperglycemic activity in Charles Foster-Wistar albino rat sucrose loaded model assessed as decrease of blood glucose level at 100 mg/kg, po administered 30 mins before glucose challenge measured up to 120 mins by glucometer; type: functional; set-up: scale not given: the % may be the effect or the level left; conditions: in the assay text read “Sprague-Dawley” for “Charles Foster-Wistar”
Method in brief: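 Sprague–Dawley male rats with blood glucose 60–80 mg/dl, 5–6 per group, received 100 mg/kg orally as a suspension in 1.0% gum acacia; controls received vehicle. Sucrose 10.0 g/kg was given orally 30 min later. Glucose was read by glucometer at 30, 60, 90 and 120 min. Food was withheld. Percent activity came from AUC versus control.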

[12] = Inhibition of glycogen phosphorylase assessed as inositol phosphate release after 30 mins; method in brief: as §3
[13] = molecular target: T3, Tyrosine-protein phosphatase non-receptor type 1 (Homo sapiens, UniProt P18031); test: Inhibition of PTP1B assessed as p-nitrophenolate ion production pretreated for 10 mins measured after 30 mins; method in brief: as §2
T3 sequence (P18031 whole entry): T1 sequence (whole entry)

Mus musculus [14] = organism: Mus musculus; test: Antihyperglycemic activity in C57BL/KsBom-db db/db mouse assessed as decrease in blood glucose AUC level measured on day 10 by oral glucose tolerance test (reference value: 32480 +/- 5098 %); type: functional; set-up: scale not given: the % may be the effect or the level left
Mus musculus [15] = organism: Mus musculus; test: Antihyperglycemic activity in C57BL/KsBom-db db/db mouse assessed as decrease in blood glucose AUC level measured on day 5 by oral glucose tolerance test (reference value: 30730 +/- 3687 %); type: functional; set-up: scale not given: the % may be the effect or the level left
Rattus norvegicus [16] = test: Antihyperglycemic activity in po dosed Sprague-Dawley albino rat streptozotocin-induced beta-cell damaged diabetic model assessed as decrease of blood glucose level […] measured after 24 hrs by glucometer; type: functional

SMILES | Activity (Rattus norvegicus [1]) [%] | Activity (Rattus norvegicus [2]) [%] | Activity (Rattus norvegicus [3]) [%] | inhibition [4] [%] | inhibition [5] | inhibition [6] | inhibition [7] | inhibition [8] | Activity (Rattus norvegicus [9]) [%] | Activity (Rattus norvegicus [10]) [%] | Activity (Rattus norvegicus [11]) [%] | IC50 [12] [µM] | IC50 [13] [µM] | Activity (Mus musculus [14]) [%] | Activity (Mus musculus [15]) [%] | ED50 (Rattus norvegicus [16]) [mg/kg]
Cc1ccc(C)c(OCCCC(C)(C)C(=O)O)c1 [GEMFIBROZIL] | -37.56 | -39.43 | -36.21 | – | – | – | – | – | – | – | – | – | – | – | – | –
O=C1CCCC2=C1C(c1ccc(Cl)cc1)C=C(c1ccccc1)N2 (stereo not drawn) | -6.7 | -5.9 | -7.89 | 24.7 | inactive | 27.9% | 19.3% | 8.21% | 16.9 | 12.9 | 24.7 | – | – | – | – | –
CC1(C)CC(=O)C2=C(C1)NC(C(=O)O)=CC2c1ccccc1 (stereo not drawn) | -8.99 | -7.89 | -13.86 | 28.9 | 14.6% | 4.6% | 77.3% | 17.1% | 16.7 | 18.3 | 28.9 | 6.1 | – | – | – | –
CC1(C)CC(=O)C2=C(C1)NC(C(=O)O)=CC2c1ccc(Br)cc1 (stereo not drawn) | – | – | – | 12.3 | inactive | inactive | 81.3% | inactive | 13.6 | 17.8 | 31.7 | 5.3 | – | – | – | –
CC1(C)CC(=O)C2=C(C1)NC(c1ccccc1)=CC2c1ccc(Cl)cc1 (stereo not drawn) | -25.56 | -22.47 | -19.32 | 84.9 | inactive | 12.1% | 5.89% | 7.16% | 16.4 | 18.9 | 23.5 | – | 6.3 | – | – | –
CC1(C)CC(=O)C2=C(C1)NC(C(=O)O)=CC2c1ccc(Cl)cc1 (stereo not drawn) | -17.45 | -15.38 | -11.97 | 25.4 | inactive | inactive | 63.4% | inactive | 12.2 | 16.6 | 13.7 | 9.7 | – | – | – | –
CC1(C)CC(=O)C2=C(C1)NC(c1ccccc1)=CC2c1ccc(F)cc1 (stereo not drawn) | -22.45 | -18.83 | -26.34 | 88.2 | inactive | inactive | 14.6% | 7.38% | 32.3 | 29.9 | 41.3 | – | 2.9 | -32.6 | -13.2 | 47.3
COc1ccc(C2C=C(C(=O)O)NC3=C2C(=O)CC(C)(C)C3)cc1 (stereo not drawn) | -24.63 | -21.82 | -19.34 | 35.4 | 5.7% | 11.2% | 78.3% | inactive | 33.2 | 29.7 | 42.7 | 5.9 | – | -39.6 | -17.9 | 48.6
CCOC(=O)C1(O)CC(c2ccc(F)cc2)C2=C(CC(C)(C)CC2=O)O1 (stereo not drawn) | -10.3 | -17.2 | -8.2 | 5.3 | inactive | inactive | 14.9% | inactive | – | – | 15.3 | – | – | – | – | –
CC1(C)CC(=O)C2=C(C1)NC(c1ccccc1)=CC2c1ccccc1 (stereo not drawn) | -17.89 | -19.23 | -16.45 | 41.8 | 12% | 34.3% | inactive | inactive | 13.3 | 17.3 | 24.9 | – | – | – | – | –
O=C1CCCC2=C1C(c1ccc(F)cc1)C=C(c1ccccc1)N2 (stereo not drawn) | – | – | – | 70.3 | inactive | inactive | 17.4% | 21.9% | 24.1 | 19.6 | 34.5 | – | 12.6 | – | – | –
